Activity calls are given as the source filed them. The rule behind the calls is not given here. Numbered stars: 1 amine (or outer) side, 2 acyl side, 3 side chain; on linkers, the order of the positions; unused ones are H or OH. Square brackets hold non-standard residues; d marks the D form. Peptide text beside a SMILES is read from it. * marks the point of attachment. NH(1S,2S-2-CONH2-cPent) = NC(=O)[C@H]1CCC[C@@H]1N*; ACPC(1S,2S) = N[C@H]1CCC[C@@H]1C(=O)*; X1 = O=C([C@H]1CCC[C@@H]1N[*:1])[*:2]; X2 = O=C([C@H]1CNC[C@@H]1N[*:1])[*:2]; hArg = N=C(N)NCCCC[C@H](N)C(=O)O; Aib = CC(C)(N)C(=O)O
Key:
[1] = Drug metabolism in Sprague-Dawley rat kidney homogenates assessed as protease-mediated metabolite formation at 12 uM after 4 hrs by MALDI-TOF-MS analysis; format: ADME, tissue-based; details: tissue homogenate
Method in brief: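 Perfused female Sprague-Dawley kidney homogenate in 50 mM Tris-HCl pH 7.4, diluted to 2.5 mg protein/mL. Peptide spiked at 50 μg/mL (~12 μM) and incubated at 37 °C. Timed samples quenched with equal volume 1% TFA, centrifuged, dried, reconstituted in 0.1% formic acid, mixed with DHB matrix. Fragments identified by MALDI-TOF MS.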

[2] = biological target: T1, Parathyroid hormone/parathyroid hormone-related peptide receptor (Homo sapiens) (UniProt Q03431); test: Agonist activity at human PTH1 receptor expressed in human GP2.3 cells assessed as induction of cAMP after 12 to 20 mins by luciferase reporter gene assay relative to PTH(1 to 34 residues)-NH2; format: functional, cell-based
T1 sequence (whole entry): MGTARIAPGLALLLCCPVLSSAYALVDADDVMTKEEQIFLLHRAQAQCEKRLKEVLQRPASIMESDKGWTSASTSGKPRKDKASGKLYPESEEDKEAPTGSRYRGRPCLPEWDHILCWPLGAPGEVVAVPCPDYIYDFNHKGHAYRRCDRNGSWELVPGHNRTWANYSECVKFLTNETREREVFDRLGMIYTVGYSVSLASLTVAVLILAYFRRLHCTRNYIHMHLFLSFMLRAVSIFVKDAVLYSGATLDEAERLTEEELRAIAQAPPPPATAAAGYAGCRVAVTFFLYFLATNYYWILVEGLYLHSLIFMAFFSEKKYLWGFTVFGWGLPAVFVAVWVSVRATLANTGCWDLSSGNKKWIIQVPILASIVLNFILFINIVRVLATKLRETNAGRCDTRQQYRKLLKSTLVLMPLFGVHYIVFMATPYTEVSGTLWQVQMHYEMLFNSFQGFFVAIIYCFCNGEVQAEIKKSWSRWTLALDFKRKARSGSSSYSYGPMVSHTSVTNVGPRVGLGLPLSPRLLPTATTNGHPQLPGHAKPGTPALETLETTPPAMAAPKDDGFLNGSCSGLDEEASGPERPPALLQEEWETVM

[3] = Half life in Sprague-Dawley rat kidney homogenates at 12 uM by HPLC-MS analysis; format: ADME, tissue-based
Method in brief: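 Kidney homogenate (2.5 mg protein/mL, pH 7.4 Tris) spiked with peptide at 50 μg/mL (~12 μM), 37 °C, sampled 0−120 min. […] C18 UHPLC–Orbitrap MS quantified via y32 ion area ratio against calibration standards. Exponential decay fit, mean ± SD of two replicates.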

[4] = biological target: T1, Parathyroid hormone/parathyroid hormone-related peptide receptor (Homo sapiens); test: Agonist activity at human PTH1 receptor expressed in human GP2.3 cells assessed as induction of cAMP at 12 uM preincubated with Sprague-Dawley rat kidney homogenates for 60 mins followed by compound transfer to GP2.3 cells measured after 12 to 20 mins by luciferase reporter gene assay; format: functional, cell-based
Method in brief: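 Female Sprague-Dawley rat kidney homogenate (50 mM Tris-HCl pH 7.4, 2000g supernatant). 1 mM peptide stock diluted 1:85 (~12 μM), incubated at indicated times. Quenched 1:1 with acetonitrile/TFA solution, diluted to 1000−1 nM, and added 1:10 to GP2.3 cells preincubated 30 min with 0.5 mM D-luciferin. Sigmoidal variable-slope fit. Two replicates.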

[5] = biological target: T1, Parathyroid hormone/parathyroid hormone-related peptide receptor (Homo sapiens); test: Agonist activity at human PTH1 receptor expressed in human GP2.3 cells assessed as induction of cAMP at 0.1 to 100 nM preincubated with SIF for 10 mins followed by compound transfer to GP2.3 cells by luciferase reporter gene assay; format: functional, cell-based
Method in brief: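 Simulated intestinal fluid containing pancreatin, pH 6.8, prepared fresh and kept at 37 °C. Peptide incubated in it as for gastric fluid. Quenched 1:1 with 50% acetonitrile/1% TFA. Quenched samples serially diluted in CO2-independent medium and applied to luciferin-preloaded GP2.3 cells at 100−0.1 nM final. Luminescence read. Two technical replicates.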

pepsin = test: Stability in simulated gastric fluid assessed as pig pepsin-mediated proteolysis by measuring half life at 40 uM by RP-HPLC analysis; format: ADME, Sus scrofa; details: simulated gastric fluid with pig pepsin
Method in brief: (§1)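 Peptide at 200 μM (from 1 mM stock in 10 mM acetic acid) incubated at 37 °C in fresh SGF (NaCl, porcine pepsin, HCl, pH ~1.2). Quenched by 10× PBS to neutral pH (40 μM). Duplicate reactions. Intact peptide measured by RP-HPLC peak area. For bioactivity, samples diluted into CO2-independent medium and added to luciferin-loaded GP2.3 cells at 100 nM−0.1 nM final.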

Mus musculus [6] = test: In vivo induction of excessive bloodstream calcium concentration in CD1 mouse at 20 nmol/kg, sc up to 2 hrs by Ca2+/pH analyzer; format: organism-based
Method in brief: (§2)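 Female CD1 mice (9−12 weeks), n = 5, given 20 nmol/kg subcutaneously in 10 mM citrate/150 mM NaCl/0.05% Tween-80, pH 5.0. Tail vein blood taken before and at times after dosing. Ca2+ measured by Ca2+/pH analyzer. One-way ANOVA with Dunnett's test vs vehicle. Mean ± SEM.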

[7] = biological target: T1, Parathyroid hormone/parathyroid hormone-related peptide receptor (Homo sapiens); test: Agonist activity at human PTH1 receptor expressed in human GP2.3 cells assessed as induction of cAMP at 0.1 to 100 nM preincubated with SGF for 4 hrs followed by compound transfer to GP2.3 cells by luciferase reporter gene assay; format: functional, cell-based; method in brief: as §1
Blood = test: Drug level in CD1 mouse blood at 20 nmol/kg, sc measured up to 2 hrs; format: ADME, organism-based; details: in vivo
Method in brief: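 Female CD1 mice, n = 5, 20 nmol/kg subcutaneously in citrate/NaCl/Tween-80 vehicle, pH 5.0. 2 μL serum from timed bleeds, mixed with CO2-independent medium, added to GP2.3 cells. Luminescence converted to peptide concentration via a standard curve.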

[8] = biological target: T1, Parathyroid hormone/parathyroid hormone-related peptide receptor (Homo sapiens); test: Agonist activity at human PTH1 receptor expressed in human GP2.3 cells assessed as induction of cAMP at 0.1 to 100 nM preincubated with protease activity quenched SGF up to 4 hrs followed by compound transfer to GP2.3 cells by luciferase reporter gene assay; format: functional, cell-based
Method in brief: (§3)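 Control samples: simulated gastric fluid neutralized with 10× PBS, or intestinal fluid mixed with acetonitrile/TFA quench solution, before adding peptide. Gastric controls held up to 4 h. Then diluted and tested on luciferin-loaded GP2.3 cells at 100−0.1 nM final, alongside freshly prepared peptide.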

[9] = biological target: T2, Parathyroid hormone/parathyroid hormone-related peptide receptor (Homo sapiens, UniProt Q03431); test: Agonist activity at human PTH1 receptor expressed in human GP2.3 cells assessed as induction of cAMP after 12 to 20 mins by luciferase reporter gene assay; format: functional, cell-based; details: read-out: EC50
T2 sequence (Q03431 whole entry): T1 sequence (whole entry)

[10] = biological target: T1, Parathyroid hormone/parathyroid hormone-related peptide receptor (Homo sapiens); test: Agonist activity at human PTH1 receptor expressed in human GP2.3 cells assessed as induction of cAMP at 0.1 to 100 nM preincubated with protease activity quenched SIF followed by compound transfer to GP2.3 cells by luciferase reporter gene assay; format: functional, cell-based; method in brief: as §3
Mus musculus [11] = test: In vivo induction of excessive bloodstream calcium concentration in CD1 mouse at 20 nmol/kg, sc after 2 hrs by Ca2+/pH analyzer; format: organism-based; method in brief: as §2
[12] = biological target: T1, Parathyroid hormone/parathyroid hormone-related peptide receptor (Homo sapiens); test: Displacement of [125I]-PTH(1 to 34 residues) from R0 state of human PTHR1 expressed in African green monkey COS7 cell membranes incubated for >1 hr in presence of GTPgammaS by gamma radiation method

For `CSCC[C@H](NC(=O)[C@H]1CCC[C@@H]1NC(=O)[C@H](CCC(N)=O)NC(=O)[C@H]1CCC[C@@H]1NC(=O)[C@H](CCC(=O)O)NC(=O)C(C)(C)NC(=O)[C@@H](NC(=O)[C@H]1CCC[C@@H]1N)C(C)C)C(=O)N[C@@H](Cc1cnc[nH]1)C(=O)N[C@@H](CCC(N)=O)C(=O)N[C@@H](CCCCNC(=N)N)C(=O)N[C@@H](C)C(=O)N[C@@H](CCCCN)C(=O)N[C@H]1CCC[C@@H]1C(=O)N[C@@H](CC(C)C)C(=O)N[C@@H](CC(N)=O)C(=O)N[C@@H](CO)C(=O)N[C@H]1CCC[C@@H]1C(=O)N[C@@H](CCCNC(=N)N)C(=O)N[C@@H](CCCNC(=N)N)C(=O)N[C@H](C(=O)N[C@H]1CNC[C@@H]1C(=O)N[C@@H](Cc1c[nH]c2ccccc12)C(=O)N[C@@H](CC(C)C)C(=O)N[C@@H](CCCNC(=N)N)C(=O)N[C@H]1CNC[C@@H]1C(=O)N[C@@H](CCCCN)C(=O)N[C@@H](CC(C)C)C(=O)N[C@@H](CCC(N)=O)C(=O)N[C@H]1CCC[C@@H]1C(=O)N[C@H](C(=O)N[C@@H](Cc1cnc[nH]1)C(=O)N[C@@H](CC(N)=O)C(=O)N[C@H]1CCC[C@@H]1C(N)=O)C(C)C)C(C)C` ({ACPC(1S,2S)}-V[Aib]E[X1]Q[X1]MHQ[hArg]AK[X1]LNS[X1]RRV[X2]WLR[X2]KLQ[X1]VHN-{NH(1S,2S-2-CONH2-cPent)}), the Drug metabolism [1] was “Metabolite_Notdetected”, the fold change (FC) [2] was 7.1 to 9.5 and the half-life at 12 µM [3] was 0.517 h. The Activity [4] was “Active”, the Activity [5] was “Active” and the half-life at 40 µM (pepsin) was 4 h. The Activity (Mus musculus [6]) was “Toxic”, the Activity [7] was “Active” and the Drug uptake (Blood) was “Not Active”. The Activity [8] was “Active”, the EC50 [9] was 0.48 to 0.78 nM and the Activity [10] was “Active”. The Activity (Mus musculus [11]) was “Non-Toxic” and the inhibition [12] was “Active”.
